Test results: ChEMBL document CHEMBL4673188, “Identification of 6-amino-1H-pyrazolo[3,4-d]pyrimidines with in vivo efficacy against visceral leishmaniasis” (RSC Med Chem, 2020)

System: not listed separately
Test: Kinetic aqueous solubility of compound in phosphate buffer at pH 7.4 incubated for 1 hr
Format: physicochemical
Settings: read-out: Kinetic_solubility
In short: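 10 mM DMSO stock diluted 20-fold into pH 7.4 phosphate buffered saline, equilibrated 1 h at room temperature, filtered; filtrate quantified by calibrated charged aerosol detection.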

Row | Structure (SMILES) | solubility kinetic at 1 h [µM]
1 | CCS(=O)(=O)N[C@H]1CC[C@H](Nc2ncc3c(CC(C)C)n[nH]c3n2)CC1 | < 1

System: not listed separately
Test: Intrinsic clearance in CD-1 mouse liver microsomes at 0.5 uM in presence of NADPH measured up to 30 mins by UPLC-MS/MS analysis
Format: ADME, Microsome
Settings: 0.5 h
In short: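 Female CD1 mouse liver microsomes, test compound 0.5 μM; reaction started with excess NADPH (8 mg/mL in 50 mM potassium phosphate, pH 7.4). Aliquots at 0, 3, 6, 9, 15, 30 min quenched in acetonitrile, internal standard added, protein spun down; UPLC-MS/MS. Rate constant k from exponential decay of compound/internal standard peak-area ratio.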

Row | Structure (SMILES) | intrinsic clearance [mL/min/g]
2 | O=C(Cc1ccc(F)c(F)c1)N1CCC(Nc2ncc3c(C4CCOCC4)n[nH]c3n2)CC1 | 3.1
3 | CC(C)Cc1n[nH]c2nc(NC3CCN(C(=O)Cc4ccc(Cl)cc4Cl)CC3)ncc12 | 30
4 | O=C(Cc1ccc(F)cc1F)N1CCC(Nc2ncc3c(C4CC4)n[nH]c3n2)CC1 | 5
5 | O=C(Cc1ccc(F)cc1F)N1CCC(Nc2ncc3c(CN4CCOCC4)n[nH]c3n2)CC1 | < 0.5
6 | CCS(=O)(=O)N[C@H]1CC[C@H](Nc2ncc3c(CC(C)C)n[nH]c3n2)CC1 | 27
7 | O=C(CC1CC1)N1CCC(Nc2ncc3c(C4CCOCC4)n[nH]c3n2)CC1 | 0.8
8 | CC(C)Cc1n[nH]c2nc(NC3CCN(C(=O)c4ccccc4)CC3)ncc12 | 7
9 | O=C(Cc1ccc(F)c(F)c1)N1CCC(Nc2ncc3c(N4CCOCC4)n[nH]c3n2)CC1 | 1.6
10 | COc1ccccc1-c1n[nH]c2nc(NC3CCN(C(=O)Cc4ccc(F)cc4F)CC3)ncc12 | 5
11 | CC(C)Cc1n[nH]c2nc(NC3CCN(S(=O)(=O)Cc4ccccc4)CC3)ncc12 | > 50
12 | CC(C)(C)Cc1n[nH]c2nc(NC3CCN(C(=O)Cc4ccc(F)cc4F)CC3)ncc12 | 22
13 | COc1ccccc1-c1n[nH]c2nc(NC3CCN(C(=O)CC4CC4)CC3)ncc12 | 1.6
14 | COc1ccccc1-c1n[nH]c2nc(NC3CCN(S(=O)(=O)CCC(F)(F)F)CC3)ncc12 | 14
15 | COc1ccccc1-c1n[nH]c2nc(NC3CCN(C(=O)Cc4ccc(F)c(F)c4)CC3)ncc12 | 6.3
16 | Clc1ccc(N2CCC(Nc3ncc4c(N5CCOCC5)n[nH]c4n3)CC2)nn1 | 0.6
17 | O=C(Cc1ccc(F)cc1F)N1CCC(Nc2ncc3c(N4CCOCC4)n[nH]c3n2)CC1 | 2
18 | CCOC(=O)N1CCC(Nc2ncc3c(-c4ccccc4OC)n[nH]c3n2)CC1 | 14
19 | CC(C)Cc1n[nH]c2nc(NC3CCN(C(=O)Cc4ccc(F)cc4F)CC3)ncc12 | 12
20 | COc1ccccc1-c1n[nH]c2nc(NC3CCN(C(=O)OCc4ccccc4)CC3)ncc12 | 9
21 | COc1ccccc1-c1n[nH]c2nc(NC3CCN(C(=O)N4CCOCC4)CC3)ncc12 | 2
22 | CC(C)Cc1n[nH]c2nc(NC3CCN(C(=O)Cc4ccccc4)CC3)ncc12 | 18
23 | Cn1nccc1-c1n[nH]c2nc(NC3CCN(C(=O)Cc4ccc(F)cc4F)CC3)ncc12 | 3.3
24 | O=C(Cc1ccc(F)cc1F)N1CCC(Nc2ncc3c(-c4ccccc4)n[nH]c3n2)CC1 | 7.2
25 | COc1ncccc1-c1n[nH]c2nc(NC3CCN(C(=O)Cc4ccc(F)cc4F)CC3)ncc12 | 15
26 | O=C(Cc1ccc(F)cc1F)N1CCC(Nc2ncc3c(C4CCOCC4)n[nH]c3n2)CC1 | 0.5
27 | O=C(Cc1ccc(F)cc1F)N1CCC(Nc2ncc3c(-c4ccccn4)n[nH]c3n2)CC1 | 6.7
28 | COc1ccccc1-c1n[nH]c2nc(NC3CCN(c4ccc(Cl)nn4)CC3)ncc12 | 3.4

System: THP-1
Test: Cytotoxicity against human THP-1 cells incubated for 72 hrs by resazurin dye based assay
Format: cell-based
Settings: THP-1, 72 h

Row | Structure (SMILES) | EC50 [µM]
29 | CCS(=O)(=O)N[C@H]1CC[C@H](Nc2ncc3c(CC(C)C)n[nH]c3n2)CC1 | > 50.1

System: not listed separately
Test: AUC (0 to T last) in rat at 10 mg/kg
Format: ADME, organism-based
Parameters: dose 10 mg/kg
Settings: in vivo

Row | Structure (SMILES) | AUC(0-t) [ng·h/mL]
30 | O=C(Cc1ccc(F)c(F)c1)N1CCC(Nc2ncc3c(N4CCOCC4)n[nH]c3n2)CC1 | 448
